Results: ChEMBL document CHEMBL4828713, “DNA-Encoded Library Hit Confirmation: Bridging the Gap Between On-DNA and Off-DNA Chemistry” (ACS Med Chem Lett, 2021)
Blank lines part the entries; values can stand above or below the molecule they belong to.

Tests used:
[1] = biological target: T1, Receptor-interacting serine/threonine-protein kinase 2 (Homo sapiens, UniProt O43353); assay: Relative binding affinity to RIP2 (unknown origin) by affinity selection mass spectrometry analysis
Procedure, shortened: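 Test material was freed from the DNA headpiece by cleaving the tetrahydropyranyl linker with 0.1% formic acid at 60 °C for 1 h. The released compound was then tested by affinity selection mass spectrometry, and binding was expressed as relative binding affinity (%RBA).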

[2] = biological target: Vascular endothelial growth factor receptor 2 (Homo sapiens, UniProt P35968); assay: Inhibition of VEGFR2 (unknown origin)
[3] = biological target: Epidermal growth factor receptor (Homo sapiens, UniProt P00533); assay: Inhibition of EGFR (unknown origin)
TGF-beta receptor type-1 = biological target: T2, TGF-beta receptor type-1 (Homo sapiens, UniProt P36897); assay: Inhibition of ALK5 (unknown origin)
T2 sequence (P36897 whole entry): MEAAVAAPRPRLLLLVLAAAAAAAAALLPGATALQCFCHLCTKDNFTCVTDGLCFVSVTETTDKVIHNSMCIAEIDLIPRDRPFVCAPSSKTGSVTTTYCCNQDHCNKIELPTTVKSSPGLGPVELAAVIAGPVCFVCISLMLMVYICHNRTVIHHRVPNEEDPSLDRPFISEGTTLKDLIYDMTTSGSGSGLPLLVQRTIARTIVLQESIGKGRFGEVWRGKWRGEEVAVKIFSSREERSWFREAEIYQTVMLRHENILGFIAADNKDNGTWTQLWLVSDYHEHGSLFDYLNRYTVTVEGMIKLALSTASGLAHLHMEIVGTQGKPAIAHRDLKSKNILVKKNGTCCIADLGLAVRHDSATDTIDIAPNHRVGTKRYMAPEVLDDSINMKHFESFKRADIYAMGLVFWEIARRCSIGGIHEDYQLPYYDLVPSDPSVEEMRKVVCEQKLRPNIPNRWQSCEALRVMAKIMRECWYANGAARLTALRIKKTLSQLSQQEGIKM

[4] = biological target: T1, Receptor-interacting serine/threonine-protein kinase 2; assay: Inhibition of RIP2 (unknown origin)
[5] = biological target: T1, Receptor-interacting serine/threonine-protein kinase 2; assay: Inhibition of RIP2 (unknown origin) by fluorescence polarization based binding assay
[6] = biological target: T1, Receptor-interacting serine/threonine-protein kinase 2; assay: Inhibition of RIP2 (unknown origin) by biochemical assay

T1 sequence (O43353 whole entry): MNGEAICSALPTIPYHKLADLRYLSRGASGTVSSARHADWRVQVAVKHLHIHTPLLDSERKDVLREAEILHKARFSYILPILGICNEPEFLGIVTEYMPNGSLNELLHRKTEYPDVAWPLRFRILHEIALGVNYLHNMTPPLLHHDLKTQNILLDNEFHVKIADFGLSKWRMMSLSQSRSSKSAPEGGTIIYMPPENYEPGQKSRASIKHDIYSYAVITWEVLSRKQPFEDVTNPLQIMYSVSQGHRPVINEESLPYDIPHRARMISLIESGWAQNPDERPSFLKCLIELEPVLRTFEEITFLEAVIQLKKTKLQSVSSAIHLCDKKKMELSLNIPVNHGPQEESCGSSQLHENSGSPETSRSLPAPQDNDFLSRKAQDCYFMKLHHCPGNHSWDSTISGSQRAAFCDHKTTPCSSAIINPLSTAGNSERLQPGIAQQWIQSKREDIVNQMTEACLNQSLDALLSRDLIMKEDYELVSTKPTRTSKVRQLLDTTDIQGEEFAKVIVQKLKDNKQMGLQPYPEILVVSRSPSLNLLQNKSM
Chain of Vascular endothelial growth factor receptor 2 (P35968 whole entry): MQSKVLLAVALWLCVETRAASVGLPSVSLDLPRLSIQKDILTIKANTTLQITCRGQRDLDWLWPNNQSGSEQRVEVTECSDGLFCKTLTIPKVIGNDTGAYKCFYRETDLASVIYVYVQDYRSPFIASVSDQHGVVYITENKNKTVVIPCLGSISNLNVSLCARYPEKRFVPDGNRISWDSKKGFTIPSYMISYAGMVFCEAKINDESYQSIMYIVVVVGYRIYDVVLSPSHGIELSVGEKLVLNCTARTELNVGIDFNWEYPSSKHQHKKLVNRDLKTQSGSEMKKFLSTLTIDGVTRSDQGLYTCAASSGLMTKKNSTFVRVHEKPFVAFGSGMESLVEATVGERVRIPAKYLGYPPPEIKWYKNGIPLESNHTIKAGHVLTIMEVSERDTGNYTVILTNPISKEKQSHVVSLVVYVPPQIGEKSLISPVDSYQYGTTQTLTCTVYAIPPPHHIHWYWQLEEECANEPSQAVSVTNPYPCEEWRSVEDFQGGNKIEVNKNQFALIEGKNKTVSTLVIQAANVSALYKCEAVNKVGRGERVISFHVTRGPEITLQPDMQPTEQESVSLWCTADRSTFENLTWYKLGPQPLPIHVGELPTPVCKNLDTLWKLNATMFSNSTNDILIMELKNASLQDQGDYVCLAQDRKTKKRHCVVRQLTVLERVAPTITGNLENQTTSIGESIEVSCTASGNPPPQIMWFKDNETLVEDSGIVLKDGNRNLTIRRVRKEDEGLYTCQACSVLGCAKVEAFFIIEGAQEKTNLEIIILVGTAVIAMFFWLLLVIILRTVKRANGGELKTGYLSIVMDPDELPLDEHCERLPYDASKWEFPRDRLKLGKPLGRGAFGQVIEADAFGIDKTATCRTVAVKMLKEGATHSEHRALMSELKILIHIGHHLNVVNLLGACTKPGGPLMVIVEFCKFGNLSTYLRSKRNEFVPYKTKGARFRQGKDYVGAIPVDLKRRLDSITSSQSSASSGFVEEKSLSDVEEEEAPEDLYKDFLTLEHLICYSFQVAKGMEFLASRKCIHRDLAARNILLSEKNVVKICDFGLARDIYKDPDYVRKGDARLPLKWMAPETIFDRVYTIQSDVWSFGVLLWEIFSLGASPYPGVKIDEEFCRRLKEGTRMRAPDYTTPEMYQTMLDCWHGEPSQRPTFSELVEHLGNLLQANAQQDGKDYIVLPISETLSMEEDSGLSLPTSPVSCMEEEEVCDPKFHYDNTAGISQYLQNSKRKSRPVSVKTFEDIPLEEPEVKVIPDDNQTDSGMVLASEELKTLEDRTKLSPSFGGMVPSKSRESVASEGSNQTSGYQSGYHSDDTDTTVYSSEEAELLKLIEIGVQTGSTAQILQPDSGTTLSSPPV
Chain of Epidermal growth factor receptor (P00533 whole entry): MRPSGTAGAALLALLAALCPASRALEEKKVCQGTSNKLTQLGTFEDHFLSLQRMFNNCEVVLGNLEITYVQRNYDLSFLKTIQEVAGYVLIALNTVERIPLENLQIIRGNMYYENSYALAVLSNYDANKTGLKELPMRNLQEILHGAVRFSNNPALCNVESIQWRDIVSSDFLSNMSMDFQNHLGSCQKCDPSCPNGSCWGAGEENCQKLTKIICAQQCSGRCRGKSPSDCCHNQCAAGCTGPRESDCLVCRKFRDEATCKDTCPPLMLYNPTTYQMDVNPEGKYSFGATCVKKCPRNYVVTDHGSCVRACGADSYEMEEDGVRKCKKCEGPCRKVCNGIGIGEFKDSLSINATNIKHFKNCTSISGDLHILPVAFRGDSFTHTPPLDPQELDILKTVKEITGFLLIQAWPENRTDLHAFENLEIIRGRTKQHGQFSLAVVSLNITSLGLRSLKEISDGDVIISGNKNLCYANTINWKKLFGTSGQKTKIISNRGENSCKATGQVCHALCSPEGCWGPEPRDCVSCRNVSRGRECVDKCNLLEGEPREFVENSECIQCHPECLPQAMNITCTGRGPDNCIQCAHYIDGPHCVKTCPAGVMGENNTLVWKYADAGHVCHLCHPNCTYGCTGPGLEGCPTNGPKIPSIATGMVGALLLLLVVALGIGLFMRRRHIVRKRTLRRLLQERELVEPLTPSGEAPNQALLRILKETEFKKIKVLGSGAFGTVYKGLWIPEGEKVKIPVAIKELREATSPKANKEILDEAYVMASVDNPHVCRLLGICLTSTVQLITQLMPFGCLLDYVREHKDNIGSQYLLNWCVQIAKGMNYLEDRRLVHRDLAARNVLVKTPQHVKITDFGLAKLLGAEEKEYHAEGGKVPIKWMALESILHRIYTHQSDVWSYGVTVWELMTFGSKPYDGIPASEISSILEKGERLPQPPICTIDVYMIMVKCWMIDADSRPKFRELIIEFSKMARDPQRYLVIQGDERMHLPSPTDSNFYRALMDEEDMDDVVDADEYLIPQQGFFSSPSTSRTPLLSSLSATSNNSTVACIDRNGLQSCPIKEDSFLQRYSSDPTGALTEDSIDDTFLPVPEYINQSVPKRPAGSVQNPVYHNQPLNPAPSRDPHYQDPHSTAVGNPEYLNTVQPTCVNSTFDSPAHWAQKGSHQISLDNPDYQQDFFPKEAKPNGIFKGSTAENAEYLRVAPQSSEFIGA

RBA [1]: 70%
SMILES: NC(=O)c1cc(C=O)cc(-c2ccc3c(Nc4ccc5scnc5c4)ccnc3c2)c1

RBA [1]: 30%
SMILES: COCCn1c(-c2cnc(-c3ccc(Cl)cc3)[nH]2)nc2cc(C(=O)NCCO)ccc21

IC50 [2]: < 1 nM
IC50 [3]: 100 nM
IC50 (TGF-beta receptor type-1): 79 nM
IC50 [4]: 6 nM
SMILES: Oc1cc(Nc2ccnc3cc(-c4ccccc4)ccc23)ccc1Cl

IC50 [5]: > 50000 nM
SMILES: COCCNC(=O)c1cc(CNc2ccc(Cl)c(O)c2)cc(-c2ccc3c(Cl)ccnc3c2)c1

RBA [1]: 58%
SMILES: NC(=O)c1cc(CNc2ccc3scnc3c2)cc(-c2ccc3c(Nc4ccc5scnc5c4)ccnc3c2)c1

IC50 [2]: 16 nM
IC50 [3]: 2500 nM
IC50 (TGF-beta receptor type-1): 2500 nM
IC50 [4]: 16 nM
SMILES: c1ccc(-c2ccc3c(Nc4ccc5scnc5c4)ccnc3c2)cc1

IC50 [6]: 6 nM
SMILES: COCCNC(=O)c1cc(CNc2ccc(Cl)c(O)c2)cc(-c2ccc3c(Nc4ccc(Cl)c(O)c4)ccnc3c2)c1
